{"data": "Results pooled from the literature", "HTR5A": "5-hydroxytryptamine receptor 5A (HTR5A, Homo sapiens, UniProt P47898)", "PI4KA": "Phosphatidylinositol 4-kinase alpha (PI4KA, Homo sapiens, UniProt P42356)", "note": "Compare with care: the assays were run in different laboratories."}
{"Compound": "O=C(Oc1nsnc1N1CCN(c2ccccc2)CC1)N1CCCCC1", "target": "Monoacylglycerol lipase ABHD6 (ABHD6, Homo sapiens, UniProt Q9BV23)", "test": "enzyme activity, inhibitor, fluorescence", "setting": "1 µM, lysate", "inhibition [%]": 40}
{"Compound": "CCN(CC)c1ccc(C2Nc3ccc(C(=O)c4ccccc4)cc3NC3=C2C(=O)CC(C)(C)C3)cc1 (stereo not shown)", "target": "HTR5A", "test": "ligand displacement, radioligand", "setting": "10 µM", "inhibition [%]": 85}
{"Compound": "O=C1N=C(N2CCCCN2)S/C1=C\\c1ccc(F)cc1O", "target": "Neurotensin receptor type 1 (NTSR1, Homo sapiens, UniProt P30989)", "test": "ligand displacement, radioligand", "setting": "10 µM", "inhibition [%]": "< 10"}
{"Compound": "N#Cc1cc(Cn2c(N3CCCC3)nc3ccccc32)ccc1F", "target": "HTR5A", "test": "ligand displacement", "setting": "10 µM", "inhibition [%]": -15}
{"Compound": "O=C(CSc1nc2nccnc2c(=O)n1CCc1ccccc1)Nc1nccs1", "target": "PI4KA", "test": "enzyme activity, inhibitor", "setting": "10 µM", "inhibition [%]": -5}
{"Compound": "O=C(Nc1ccc(S(=O)(=O)N2CCC(Cl)CC2)cc1)c1ccc([N+](=O)[O-])o1", "target": "D(4) dopamine receptor (DRD4, Homo sapiens, UniProt P21917)", "test": "ligand displacement, radioligand", "setting": "10 µM", "inhibition [%]": 1}
{"Compound": "CS(=O)(=O)Nc1cccc(-c2csc(NC(=O)CSc3nc4nccnc4c(=O)n3CCc3ccccc3)n2)c1", "target": "PI4KA", "test": "enzyme activity, inhibitor", "setting": "10 µM", "inhibition [%]": 5}
{"Compound": "CN(C)C1CCN(CC#Cc2nn(C3CCCC3)c3nc(NCc4ccccc4)ncc23)C1 (stereo not shown)", "target": "Protein kinase C iota type (PRKCI, Homo sapiens, UniProt P41743)", "test": "enzyme activity, inhibitor, FRET", "setting": "1 µM", "inhibition [%]": 5}
{"Compound": "CC(C)CCn1c(SCC(=O)Nc2ccccc2C(F)(F)F)nc2nccnc2c1=O", "target": "PI4KA", "test": "enzyme activity, inhibitor", "setting": "10 µM", "inhibition [%]": "< 20"}
{"Compound": "Cn1cnc(Br)c1C1=CN(c2ncnc3[nH]cnc23)CCS1", "target": "Mitogen-activated protein kinase kinase kinase 19 (MAP3K19, Homo sapiens, UniProt Q56UN5)", "test": "enzyme activity, inhibitor, radiometric", "setting": "2 µM", "inhibition [%]": 92.8}
{"Compound": "CC(C)C[C@H](NC(=O)[C@H](CC(C)C)NC(=O)CNC(=O)[C@H](C)NC(=O)[C@H](C)NC(=O)[C@H](CCCNC(=N)N)NC(=O)CNC(=O)CCCCNC(=O)[C@H](CCCCN)NC(=O)[C@H]1CCCN1C(=O)[C@H](CCCCN)NC(=O)[C@H](CCCCN)NC(=O)[C@H](CCCCN)NC(=O)[C@H](CCCCN)NC(=O)[C@H](Cc1ccc(O)cc1)NC(=O)[C@@H](N)Cc1c[nH]c2ccccc12)C(N)=O", "target": "Neuropeptides B/W receptor type 1 (NPBWR1, Homo sapiens, UniProt P48145)", "test": "calcium signal, antagonist", "setting": "10 µM", "inhibition [%]": 95}
{"Compound": "COc1cc2c3c(c1OC)-c1cc4c(cc1CC3N(CC1CC1)CC2c1ccccc1)OCO4 (stereo not shown)", "target": "HTR5A", "test": "ligand displacement, radioligand", "setting": "10 µM", "inhibition [%]": -18.2}
{"Compound": "CCCNc1nc2ccccc2n1Cc1ccc(Cl)cc1", "target": "HTR5A", "test": "ligand displacement", "setting": "10 µM", "inhibition [%]": 24.8}
